Data: ChEMBL document CHEMBL3085696, “Aurora isoform selectivity: design and synthesis of imidazo[4,5-b]pyridine derivatives as highly selective inhibitors of Aurora-A kinase in cells” (J Med Chem, 2013)

Assays:
Aurora kinase A [1] = molecular target: T1, Aurora kinase A (Homo sapiens, UniProt O14965); assay: Inhibition of N-terminal HIS-tagged aurora-A (unknown origin) using 5FAM-LRRASLG-CONH2 as substrate after 60 mins
T1 sequence (O14965 whole entry): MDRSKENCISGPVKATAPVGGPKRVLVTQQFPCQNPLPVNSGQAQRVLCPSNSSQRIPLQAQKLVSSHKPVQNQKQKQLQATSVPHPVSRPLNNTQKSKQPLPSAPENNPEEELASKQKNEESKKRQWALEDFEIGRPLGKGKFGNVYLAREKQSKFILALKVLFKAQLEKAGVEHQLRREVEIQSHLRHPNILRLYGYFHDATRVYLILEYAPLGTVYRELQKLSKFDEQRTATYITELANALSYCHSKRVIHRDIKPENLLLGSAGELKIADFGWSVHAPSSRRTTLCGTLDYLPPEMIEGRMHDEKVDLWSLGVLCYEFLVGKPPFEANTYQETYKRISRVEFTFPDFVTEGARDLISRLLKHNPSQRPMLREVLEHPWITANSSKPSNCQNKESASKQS
Procedure, shortened: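 Aurora-A (5 nM N-terminal His-tagged) incubated with 1.5 μM 5FAM-LRRASLG-CONH2 peptide and 20 μM ATP in 50 mM Tris pH 7.4, 200 mM NaCl, 5 mM MgCl2, 2 mM DTT, 0.1% Tween 20. Runs 60 min at room temperature; EDTA stop. Microfluidic separation of product from substrate. Duplicate 8-point curves, 0.25 pM–200 μM final, 1–2% DMSO. IC50 from four-parameter logistic fit.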

Mus musculus [2] = assay: Volume of distribution in Balb/C mouse at 5 mg/kg, iv and po; assay type: ADME, organism-based; parameters: dose 5 mg/kg, route oral; details: in vivo
Procedure, shortened: (§1)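 Female Balb/C mice given 5 mg/kg po or iv in 10% DMSO/5% Tween 20 in saline. Terminal cardiac-puncture plasma taken at 5, 15, 30 min and 1, 2, 4, 6, 24 h. Methanol precipitation with olomoucine internal standard. Analysis by LC/MS (ESI+ MRM).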

Mus musculus [3] = assay: Oral bioavailability in Balb/C mouse at 5 mg/kg; assay type: ADME, organism-based; details: in vivo; procedure, shortened: as §1
Aurora kinase B [4] = molecular target: T2, Aurora kinase B (Homo sapiens, UniProt Q96GD4); assay: Inhibition of N-terminal Myc tagged aurora-B-mediated histone H3 phosphorylation at S10 in human HeLa cells after 2 hrs; assay type: cell-based
T2 sequence (Q96GD4 whole entry): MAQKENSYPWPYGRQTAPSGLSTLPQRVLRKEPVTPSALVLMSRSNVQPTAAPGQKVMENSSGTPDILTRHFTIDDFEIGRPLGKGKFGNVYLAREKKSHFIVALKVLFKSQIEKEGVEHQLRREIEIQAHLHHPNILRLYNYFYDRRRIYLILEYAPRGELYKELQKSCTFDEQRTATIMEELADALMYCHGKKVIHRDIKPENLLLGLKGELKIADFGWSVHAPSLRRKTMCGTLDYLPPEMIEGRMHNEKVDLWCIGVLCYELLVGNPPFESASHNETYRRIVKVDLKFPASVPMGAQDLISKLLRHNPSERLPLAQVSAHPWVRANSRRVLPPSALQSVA
Procedure, shortened: (§2)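 Cells transfected with Myc-tagged Aurora-A (wild type or T217E, L215R, R220K mutants) and treated with inhibitor concentrations for 2 h. Lysed in LDS buffer; SDS-type PAGE and western blot. Blots probed for P-T288 (Aurora-A autophosphorylation) and phospho-histone H3 S10 (Aurora-B substrate). Blots quantified; IC50 derived; ratio taken as H3 IC50 over T288 IC50.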

Aurora kinase B [5] = molecular target: T2, Aurora kinase B; assay: Inhibition of full-length aurora-B (unknown origin) using 5FAMLRRASLG-CONH2 as substrate after 60 mins
Procedure, shortened: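 Full-length Aurora-B/INCENP complex (1 nM) incubated with 1.5 μM 5FAM-LRRASLG-CONH2 peptide and 15 μM ATP in Tris pH 7.4 buffer with NaCl, MgCl2, DTT, Tween 20. Runs 60 min at room temperature, then EDTA stop. Microfluidic mobility-shift readout of percent conversion. Duplicate 8-point curves, 0.25 pM–200 μM final. IC50 by four-parameter logistic fit.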

Aurora kinase A [6] = molecular target: Aurora kinase A (Homo sapiens, UniProt O14965, T217E); assay: Inhibition of autophosphorylation of aurora-A T217E mutant at T288 in human HeLa cells after 2 hrs; assay type: cell-based
Chain of Aurora kinase A (Homo sapiens, UniProt O14965, T217E) (O14965 whole entry I57V/T217E): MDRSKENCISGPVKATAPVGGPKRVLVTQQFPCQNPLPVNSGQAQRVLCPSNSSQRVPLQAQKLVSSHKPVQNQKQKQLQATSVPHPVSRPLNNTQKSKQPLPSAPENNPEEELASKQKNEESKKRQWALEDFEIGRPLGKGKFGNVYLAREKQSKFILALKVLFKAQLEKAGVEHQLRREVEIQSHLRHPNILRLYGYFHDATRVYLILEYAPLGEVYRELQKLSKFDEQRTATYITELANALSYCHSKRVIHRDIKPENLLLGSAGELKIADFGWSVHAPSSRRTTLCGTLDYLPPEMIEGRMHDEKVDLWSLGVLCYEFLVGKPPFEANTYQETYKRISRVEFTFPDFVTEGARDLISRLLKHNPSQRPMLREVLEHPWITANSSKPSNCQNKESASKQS
Procedure, shortened: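 Cells transfected with N-terminal Myc-tagged Aurora-A (wild type or T217E, L215R or R220K mutant, made by Quikchange mutagenesis), then exposed to a range of inhibitor concentrations for 2 h. Lysed in LDS sample buffer, sonicated, boiled, run on LDS-PAGE and blotted to nitrocellulose. Probed with anti-P-T288 (Aurora-A autophosphorylation) and anti-P-histone H3 S10 (Aurora-B substrate) antibodies. Blots quantified and IC50 fitted.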

[7] = molecular target: T3, Aurora kinase A (Homo sapiens) (UniProt O14965); details: 1 uM
T3 sequence (whole entry): T1 sequence (O14965 whole entry)

HCT-116 = assay: Antiproliferative activity against human HCT116 cells; assay type: functional
Aurora kinase A [8] = molecular target: T1, Aurora kinase A; assay: Inhibition of autophosphorylation of N-terminal Myc tagged aurora-A at T288 in human HCT116 cells after 2 hrs; assay type: cell-based, HCT-116; procedure, shortened: as §2

Question: Which results are given for `Cc1nn(C)cc1-c1nc2c(Oc3ccc(C(=O)Nc4ccccc4)cc3)c(Cl)cnc2[nH]1`?
Answer: IC50 (Aurora kinase A [1]): 0.067 µM; Vd (Mus musculus [2]): 1.8 L/kg; F (Mus musculus [3]): 100%; IC50 (Aurora kinase B [4]): 76.8 µM; IC50 (Aurora kinase B [5]): 12.7 µM; IC50 (Aurora kinase A [6]): 4.11 µM; inhibition [7]: > 80%; GI50 (HCT-116): 2.3 µM; IC50 (Aurora kinase A [8]): 0.065 µM
